Screens (PubChem BioAssay)
A selection: hits, their analogues and other compounds. The true share with any hit is near 3.3%.
Rev-RRE block: HIV Rev-RRE protein-RNA interaction inhibition | P05866 | Rev peptide-RRE RNA binding, FRET | inhibition, % at 8 µM | hit rate 0.79% among 97,000 | AID 704;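 active = inhibition above the screen-wide mean plus 3 SD, cut at about 35% in these data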
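Assay system: Labelled RRE RNA duplex and labelled Rev peptide | Times: 5 min preincubation and 15 min binding, 25 °C | Detection: FRET, ex 480 nm, em 540 and 671 nm | Evaluation: % inhibition of FRET ratio versus controls | Benchmarks: DMSO wells as 0% and neomycin B wells as 100% inhibition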
Measles CPE: protection of cells from measles virus. Measles virus-infected cells, CPE protection, absorbance. AID 841. protection (pct of control), % at 4 µM. hit rate 1.5% among 140,000; in the data active = protection mostly above about 24%, no sharp cut-off; inactive = mostly below about 26%
HUVEC tox IL1B: HUVEC cytotoxicity counter-screen, IL-1B stimulated; HUVEC cell count loss, Hoechst imaging; cell count reduction, % at 2 µM; hit rate 0.41% among 94,000;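 active = cell count reduction more than 3 SD above the screen-wide mean, cut at about 70% in these data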
FAK inh: FAK (human) kinase inhibition. biochemical FAK kinase activity assay. inhibition, %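 (tested at 7 µM)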. hit rate 0.84% among 97,000. AID 727; in the data active = inhibition above about 19%
Target sequence (Q05397 whole entry, looked up): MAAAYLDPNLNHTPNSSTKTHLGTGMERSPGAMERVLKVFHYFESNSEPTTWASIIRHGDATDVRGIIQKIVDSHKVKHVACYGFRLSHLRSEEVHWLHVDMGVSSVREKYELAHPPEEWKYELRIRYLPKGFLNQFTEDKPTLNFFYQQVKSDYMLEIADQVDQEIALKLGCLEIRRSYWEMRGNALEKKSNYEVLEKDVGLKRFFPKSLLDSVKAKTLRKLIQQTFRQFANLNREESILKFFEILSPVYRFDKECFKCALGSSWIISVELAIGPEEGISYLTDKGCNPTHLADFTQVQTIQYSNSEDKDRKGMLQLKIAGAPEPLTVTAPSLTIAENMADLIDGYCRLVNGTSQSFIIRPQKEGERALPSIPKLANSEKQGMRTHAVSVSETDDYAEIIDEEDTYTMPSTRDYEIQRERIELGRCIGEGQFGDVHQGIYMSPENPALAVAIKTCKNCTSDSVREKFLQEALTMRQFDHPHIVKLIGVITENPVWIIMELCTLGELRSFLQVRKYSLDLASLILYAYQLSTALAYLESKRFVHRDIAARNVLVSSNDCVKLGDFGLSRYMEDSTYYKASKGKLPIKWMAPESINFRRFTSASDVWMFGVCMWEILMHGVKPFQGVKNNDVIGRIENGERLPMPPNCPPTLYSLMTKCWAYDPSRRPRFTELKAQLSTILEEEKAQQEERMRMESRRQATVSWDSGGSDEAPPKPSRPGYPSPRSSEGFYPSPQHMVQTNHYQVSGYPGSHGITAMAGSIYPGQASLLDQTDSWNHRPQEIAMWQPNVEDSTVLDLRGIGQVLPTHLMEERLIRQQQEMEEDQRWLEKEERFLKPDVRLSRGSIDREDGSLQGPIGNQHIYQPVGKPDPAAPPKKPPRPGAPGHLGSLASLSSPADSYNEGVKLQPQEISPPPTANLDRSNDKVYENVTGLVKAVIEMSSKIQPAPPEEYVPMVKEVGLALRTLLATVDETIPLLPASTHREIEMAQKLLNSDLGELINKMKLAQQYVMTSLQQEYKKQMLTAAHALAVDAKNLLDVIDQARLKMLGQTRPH
IL1B NFkB inh: blocks IL-1B driven NFkB nuclear translocation in HUVEC cells; inhibition, % at 2 µM; HUVEC IL-1B NFkB p65 nuclear translocation imaging; hit rate 0.43% among 94,000; AID 796;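 active = inhibition above about 30% together with a positive call from visual inspection of the well image, limit read from the data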;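 note: nuclear over cytoplasmic p65 intensity ratio measured by imaging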
IL1B NFkB pot: enhances IL-1B driven NFkB nuclear translocation; hit rate 0.3% among 94,000; HUVEC IL-1B NFkB p65 nuclear translocation imaging; activation, % at 2 µM;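 active = activation above 40%, about the mean plus 3 SD, also judged a hit on visual image review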;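 note: percent activation is computed from the nuclear over cytoplasmic p65 intensity ratio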
Numbers stand for hits; i = inactive; nt = no result shown; [ ] = remark or other dose.

SMILES	Rev-RRE block	Measles CPE	HUVEC tox IL1B	FAK inh	IL1B NFkB inh	IL1B NFkB pot
Cc1ccc(-c2cc(-c3nnc(SCC(=O)NCC(C)C)n3N)c3ccccc3n2)cc1	i	i	i	i	i	43
Cc1ccc(SCC(=O)NC(=O)Nc2ccc3c(c2)OCCO3)cc1C	nt	i	nt	nt	nt	nt
O=C(CCOc1ccccc1)NCC(c1ccco1)N1CCCCC1 (stereo not given)	i	i	i	i	i	i
O=C(CN(CC1CCCO1)C(=O)CNS(=O)(=O)c1ccc(Cl)cc1)NCCc1ccccc1 (stereo not given)	i	i	i	i	i	i
COc1cccc(C2=CC(c3ccc(C)cc3)n3ncnc3N2)c1 (stereo not given)	49	i	i	i	i	i
CCNC(=S)Nc1ccc(Cl)c(C(F)(F)F)c1	nt	i	nt	nt	nt	nt
CCCn1c(N2CCN(CC(=O)NCc3cccs3)CC2)nc2ccccc21	i	61	i	i	i	i
COn1cnnc1-c1ccccc1	41	i	i	i	i	i
O=C(NCc1ccco1)c1ccc(CNc2c(N3CCCCC3)c(=O)c2=O)cc1	nt	i	nt	nt	nt	nt
CCc1nnc(NC(=O)CSc2nnc(-c3cc4ccccc4cc3O)n2CC)s1	nt	i	nt	nt	nt	nt
COc1ccc(C)cc1N(CC(N)=O)S(=O)(=O)c1ccc(C)cc1	nt	i	nt	nt	nt	nt
CCc1ccc(/C(C)=N\Nc2ccc([N+](=O)[O-])cc2)cc1	52	i	i	i	i	i
CSc1cccc(NC(=O)Cn2cccc2)c1	i	80	i	i	i	i
CC(C)Cc1nc2ccccc2n1CCc1ccccc1	nt	i	nt	nt	nt	nt
CC1CN(S(=O)(=O)N(C)C)CCN1S(=O)(=O)N(C)C (stereo not given)	i	i	88	i	i	i
O=S(=O)(c1ccc(-c2cn3ccccc3n2)cc1)N1CCOCC1	i	63	i	i	i	i
CCOc1ccc(OCC)c(NC(=O)c2ccc(CNc3c(N4CCOCC4)c(=O)c3=O)cc2)c1	i	i	i	i	i	70
CS(=O)(=O)Oc1ccc(/C=N/NC(=O)c2ccncc2)cc1	nt	i	nt	nt	nt	nt
Cn1c(=O)c2c(ncn2CC(=O)NCc2cccnc2)n(C)c1=O	i	39	i	i	i	i
O=C(NC1CCCC1)C(c1ccncc1)N(Cc1ccccc1)C(=O)Cc1cccs1 (stereo not given)	i	i	i	i	i	i
CCN(CC)CCSc1nc(O)c(C(C)C)c(=O)[nH]1	i	i	i	i	i	i
O=C1C2CCCN2C(c2ccc(F)cc2)N1c1nccs1 (stereo not given)	i	33	i	i	i	i
Nc1ncnc2c1ncn2[C@@H]1O[C@H](CO)[C@@H](O)[C@H]1O	nt	45	nt	nt	nt	nt
CCc1c(C)nc(SC(C(=O)O)c2ccccc2)c(C#N)c1C (stereo not given)	nt	i	nt	nt	nt	nt
CC(=O)c1ccc(N2CCN(C(=O)CCCc3nc4ccccc4s3)CC2)cc1	nt	i	nt	nt	nt	nt
SMILES	Rev-RRE block	Measles CPE	HUVEC tox IL1B	FAK inh	IL1B NFkB inh	IL1B NFkB pot
CC1CCCCN1C(=O)Cn1cc(C#N)c2ccccc21 (stereo not given)	i	40	i	i	i	i
O=c1oc2ccccc2cc1-c1nc(-c2cccs2)cs1	62	i	i	i	i	i
O=C(CCN1C(=O)S/C(=C/c2ccc(Cl)cc2)C1=O)N1CCOCC1	nt	42	nt	nt	nt	nt
O=C(CNC(=S)N(Cc1ccccc1)Cc1cccnc1)NC1CCCC1	nt	28	nt	nt	nt	nt
CCC/C(O)=C1\C(=O)CC(c2ccccc2)CC1=NC(C)C(=O)O (stereo not given)	nt	i	nt	nt	nt	nt
COc1ccc(CCNC(=O)C2CC(=O)N(c3ccccc3)C2)cc1OC (stereo not given)	i	i	88	i	i	i
Cc1ccc(S(=O)(=O)c2cc3ccccc3oc2=Nc2ccc3c(c2)OCO3)cc1	i	25	i	i	i	i
CCc1c(C)sc(NC(=O)c2cc(C)no2)c1C#N	i	i	i	i	i	i
COc1ccc2c(c1)SCCC2=O	i	34	i	i	i	i
CCCc1c(O)nc(SCCN(CC)CC)[nH]c1=O	i	i	89	i	32	i
CC(C)n1c(SCC(=O)N2CCCC2)nc2c1c(=O)n(C)c(=O)n2C	nt	33	nt	nt	nt	nt
CCOC(=O)CCN(Cc1cccs1)S(=O)(=O)c1ccc(F)cc1	i	47.9	i	i	i	i
CCOc1ccc(/C=N/OCC(=O)NCc2ccc3c(c2)OCO3)cc1OC	nt	i	nt	nt	nt	nt
COC(=O)NC1CCC(NC(=O)OC)CC1 (stereo not given)	nt	i	nt	nt	nt	nt
CCN(CC)c1ccc(/C=C(/C#N)c2nc3ccccc3[nH]2)c(OC(C)C)c1	136[fluorescence artefact?]	i	i	i	i	i
CCN1CCN(C(=O)Nc2ccccc2OC)CC1	i	i	92	i	i	i
CCCCOC(=O)C1=C(C)Nc2ncnn2C1c1ccc(OC)c(OC)c1OC (stereo not given)	i	i	i	i	i	i
COC(=O)C1CC(=O)c2sccc2C1 (stereo not given)	nt	i	nt	nt	nt	nt
Cc1cc(C)c2oc(C(=O)Nc3ccc(S(=O)(=O)N4CCC(C)CC4)cc3)cc(=O)c2c1	nt	56	nt	nt	nt	nt
Cc1ccccc1C1C(C#N)=C2N=C(N)c3c(sc4c3CCCCC4)N2C2=C1C(=O)CC(C)(C)C2 (stereo not given)	i	i	i	i	i	i
c1ccc(CNc2nc3ccccc3n2CCN2CCOCC2)nc1	i	i	i	i	i	i
C/C(N)=C(/C#N)C(=O)COC(=O)c1ccc(C)c(S(=O)(=O)N2CCCCC2)c1	i	i	i	i	i	42
O=C(CCc1ccc(S(=O)(=O)NCc2ccccc2)cc1)NCC1CCCO1 (stereo not given)	nt	i	nt	nt	nt	nt
Cc1nn(Cc2ccccc2)c(C)c1NC(=O)CSc1nc(C2CC2)nc2c1cnn2-c1ccccc1	i	i	i	i	46	i
Cc1cc([N+](=O)[O-])nn1CC(=O)N1c2ccccc2CC1C (stereo not given)	nt	i	nt	nt	nt	nt
CCOc1ccc(NC(=O)CC2C(=O)N(c3ccccc3)C(=O)N2CCc2cccs2)cc1 (stereo not given)	nt	i	nt	nt	nt	nt
CCCNC(=O)Nc1ccc2c(c1)N(C)C(=O)c1ccccc1S2	i	60	i	i	i	i
CN(C)c1nc(N)c([N+](=O)[O-])c(NCCO)n1	nt	i	nt	nt	nt	nt
COC(=O)[C@@]1(Cc2ccccc2)[C@@H]2C(=CC(=O)[C@H]2CC(=O)C(=O)N(C)C)CN1C(=O)c1ccccc1	nt	82	nt	nt	nt	nt
CCN(CC)CCCNc1oc(-c2ccc(OC)c(OC)c2)nc1C#N	i	45	i	i	i	i
